The source made the active and inactive calls. The rule behind the calls is not given here.

As usually defined, the IC50 is the concentration that inhibits the measured activity by half.

Experiment [1] addresses Histone deacetylase 3/Nuclear receptor corepressor 2 (HDAC3/NCoR2) (Homo sapiens, UniProt O15379). Description: Inhibition of full length recombinant human C-terminal His-tagged HDAC3/N-terminal GST-tagged NCOR2 co-expressed in baculovirus expression system using Boc-Lys(acetyl)-AMC as substrate preincubated for 1 hr followed by substrate addition measured after 2 hrs by fluorescence assay. The procedure, abridged:
(§1)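 Recombinant HDAC incubated with serial compound dilutions at 30 °C for 1 h. Reaction run 2 h at 30 °C, stopped with developer containing trypsin and TSA. Fluorescence read after 30 min at 360/460 nm. Inhibition relative to control wells; IC50 from variable-slope fit.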

In a further experiment the target is T1, Histone deacetylase 8 (Homo sapiens, UniProt Q9BY41).
T1 sequence (Q9BY41 whole entry): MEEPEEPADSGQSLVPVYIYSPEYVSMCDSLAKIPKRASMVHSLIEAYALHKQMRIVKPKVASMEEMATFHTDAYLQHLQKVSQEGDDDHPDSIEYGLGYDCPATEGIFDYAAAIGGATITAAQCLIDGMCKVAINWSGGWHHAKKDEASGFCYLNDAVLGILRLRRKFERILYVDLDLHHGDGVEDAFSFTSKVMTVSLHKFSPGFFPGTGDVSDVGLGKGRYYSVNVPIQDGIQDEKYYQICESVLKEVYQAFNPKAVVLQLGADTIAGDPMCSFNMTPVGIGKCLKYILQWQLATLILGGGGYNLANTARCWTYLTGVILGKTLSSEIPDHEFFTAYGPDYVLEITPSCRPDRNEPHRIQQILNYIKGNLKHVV
Description: Inhibition of full length recombinant human C-terminal His-tagged HDAC8 expressed in baculovirus expression system using Boc-Lys(trifluoroacetyl)-AMC as substrate preincubated for 1 hr followed by substrate addition measured after 2 hrs by fluorescence assay. In outline:
as §1

Experiment [2] has as its target T2, Protein deacetylase HDAC6 (Homo sapiens) (UniProt Q9UBN7).
T2 sequence (whole entry): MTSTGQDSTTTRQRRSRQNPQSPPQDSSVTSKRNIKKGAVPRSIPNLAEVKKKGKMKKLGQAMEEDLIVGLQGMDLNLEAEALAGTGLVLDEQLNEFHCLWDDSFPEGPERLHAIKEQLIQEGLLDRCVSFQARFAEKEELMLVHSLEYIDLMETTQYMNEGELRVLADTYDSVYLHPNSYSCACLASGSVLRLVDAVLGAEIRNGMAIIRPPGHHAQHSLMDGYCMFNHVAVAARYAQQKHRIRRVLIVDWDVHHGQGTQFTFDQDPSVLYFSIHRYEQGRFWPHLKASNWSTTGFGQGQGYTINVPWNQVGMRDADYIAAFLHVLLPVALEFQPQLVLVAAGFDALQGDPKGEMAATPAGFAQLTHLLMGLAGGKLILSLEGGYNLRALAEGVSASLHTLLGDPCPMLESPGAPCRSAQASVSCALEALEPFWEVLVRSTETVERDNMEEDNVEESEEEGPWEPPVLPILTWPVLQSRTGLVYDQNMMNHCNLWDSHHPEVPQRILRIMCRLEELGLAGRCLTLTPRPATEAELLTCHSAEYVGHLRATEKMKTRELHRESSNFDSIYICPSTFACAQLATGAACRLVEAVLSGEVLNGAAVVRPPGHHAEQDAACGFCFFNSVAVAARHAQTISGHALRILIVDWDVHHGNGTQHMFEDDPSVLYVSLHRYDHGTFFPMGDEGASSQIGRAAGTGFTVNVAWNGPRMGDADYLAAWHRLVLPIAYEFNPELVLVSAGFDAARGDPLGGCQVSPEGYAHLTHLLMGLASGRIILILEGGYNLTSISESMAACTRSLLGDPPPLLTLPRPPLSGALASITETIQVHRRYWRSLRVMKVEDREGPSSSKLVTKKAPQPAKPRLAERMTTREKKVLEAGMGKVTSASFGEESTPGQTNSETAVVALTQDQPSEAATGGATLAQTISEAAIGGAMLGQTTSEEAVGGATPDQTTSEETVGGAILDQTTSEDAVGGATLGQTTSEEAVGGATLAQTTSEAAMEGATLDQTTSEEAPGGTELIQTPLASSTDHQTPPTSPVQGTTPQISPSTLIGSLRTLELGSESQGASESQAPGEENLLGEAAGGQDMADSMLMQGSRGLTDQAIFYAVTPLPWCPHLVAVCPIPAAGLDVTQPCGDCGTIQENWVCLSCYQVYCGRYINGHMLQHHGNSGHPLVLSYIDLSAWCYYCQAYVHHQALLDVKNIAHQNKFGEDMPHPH
Description: Inhibition of HDAC6 in human PC3 cells assessed as increase in acetylated tubulin level at 1 to 2 uM after 24 hrs by Western blot method. In kind it is cell-based. The procedure, abridged:
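MV4-11 (1,500,000/well) or PC-3 (300,000/well) grown 12 h, then treated 24 h at 1 and 2 μM, with 5 μM SAHA as reference. RIPA lysis, sonication and centrifugation, BCA normalization. NuPAGE 4–12% Bis-Tris gel in MES, transfer, primary antibodies 1/1000 overnight at 4 °C. Actin as loading control.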
In general terms: Immunoblotting shows a protein as a band on a membrane.

Chain of Histone deacetylase 3/Nuclear receptor corepressor 2 (HDAC3/NCoR2) (O15379 whole entry): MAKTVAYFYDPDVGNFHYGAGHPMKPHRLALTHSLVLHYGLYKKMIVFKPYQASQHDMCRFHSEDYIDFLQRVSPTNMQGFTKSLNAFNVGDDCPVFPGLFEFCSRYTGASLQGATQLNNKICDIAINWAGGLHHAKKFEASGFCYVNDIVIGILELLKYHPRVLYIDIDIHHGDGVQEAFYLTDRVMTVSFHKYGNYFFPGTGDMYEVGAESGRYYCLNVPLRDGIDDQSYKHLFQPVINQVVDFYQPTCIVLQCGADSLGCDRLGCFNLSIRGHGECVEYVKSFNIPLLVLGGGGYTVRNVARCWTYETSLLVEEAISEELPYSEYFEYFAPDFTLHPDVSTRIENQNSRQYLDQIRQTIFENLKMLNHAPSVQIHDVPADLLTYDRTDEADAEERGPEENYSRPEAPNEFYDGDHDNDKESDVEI
Chain of Histone deacetylase 3/Nuclear receptor corepressor 2 (HDAC3/NCoR2) (Q9Y618 whole entry, further chain): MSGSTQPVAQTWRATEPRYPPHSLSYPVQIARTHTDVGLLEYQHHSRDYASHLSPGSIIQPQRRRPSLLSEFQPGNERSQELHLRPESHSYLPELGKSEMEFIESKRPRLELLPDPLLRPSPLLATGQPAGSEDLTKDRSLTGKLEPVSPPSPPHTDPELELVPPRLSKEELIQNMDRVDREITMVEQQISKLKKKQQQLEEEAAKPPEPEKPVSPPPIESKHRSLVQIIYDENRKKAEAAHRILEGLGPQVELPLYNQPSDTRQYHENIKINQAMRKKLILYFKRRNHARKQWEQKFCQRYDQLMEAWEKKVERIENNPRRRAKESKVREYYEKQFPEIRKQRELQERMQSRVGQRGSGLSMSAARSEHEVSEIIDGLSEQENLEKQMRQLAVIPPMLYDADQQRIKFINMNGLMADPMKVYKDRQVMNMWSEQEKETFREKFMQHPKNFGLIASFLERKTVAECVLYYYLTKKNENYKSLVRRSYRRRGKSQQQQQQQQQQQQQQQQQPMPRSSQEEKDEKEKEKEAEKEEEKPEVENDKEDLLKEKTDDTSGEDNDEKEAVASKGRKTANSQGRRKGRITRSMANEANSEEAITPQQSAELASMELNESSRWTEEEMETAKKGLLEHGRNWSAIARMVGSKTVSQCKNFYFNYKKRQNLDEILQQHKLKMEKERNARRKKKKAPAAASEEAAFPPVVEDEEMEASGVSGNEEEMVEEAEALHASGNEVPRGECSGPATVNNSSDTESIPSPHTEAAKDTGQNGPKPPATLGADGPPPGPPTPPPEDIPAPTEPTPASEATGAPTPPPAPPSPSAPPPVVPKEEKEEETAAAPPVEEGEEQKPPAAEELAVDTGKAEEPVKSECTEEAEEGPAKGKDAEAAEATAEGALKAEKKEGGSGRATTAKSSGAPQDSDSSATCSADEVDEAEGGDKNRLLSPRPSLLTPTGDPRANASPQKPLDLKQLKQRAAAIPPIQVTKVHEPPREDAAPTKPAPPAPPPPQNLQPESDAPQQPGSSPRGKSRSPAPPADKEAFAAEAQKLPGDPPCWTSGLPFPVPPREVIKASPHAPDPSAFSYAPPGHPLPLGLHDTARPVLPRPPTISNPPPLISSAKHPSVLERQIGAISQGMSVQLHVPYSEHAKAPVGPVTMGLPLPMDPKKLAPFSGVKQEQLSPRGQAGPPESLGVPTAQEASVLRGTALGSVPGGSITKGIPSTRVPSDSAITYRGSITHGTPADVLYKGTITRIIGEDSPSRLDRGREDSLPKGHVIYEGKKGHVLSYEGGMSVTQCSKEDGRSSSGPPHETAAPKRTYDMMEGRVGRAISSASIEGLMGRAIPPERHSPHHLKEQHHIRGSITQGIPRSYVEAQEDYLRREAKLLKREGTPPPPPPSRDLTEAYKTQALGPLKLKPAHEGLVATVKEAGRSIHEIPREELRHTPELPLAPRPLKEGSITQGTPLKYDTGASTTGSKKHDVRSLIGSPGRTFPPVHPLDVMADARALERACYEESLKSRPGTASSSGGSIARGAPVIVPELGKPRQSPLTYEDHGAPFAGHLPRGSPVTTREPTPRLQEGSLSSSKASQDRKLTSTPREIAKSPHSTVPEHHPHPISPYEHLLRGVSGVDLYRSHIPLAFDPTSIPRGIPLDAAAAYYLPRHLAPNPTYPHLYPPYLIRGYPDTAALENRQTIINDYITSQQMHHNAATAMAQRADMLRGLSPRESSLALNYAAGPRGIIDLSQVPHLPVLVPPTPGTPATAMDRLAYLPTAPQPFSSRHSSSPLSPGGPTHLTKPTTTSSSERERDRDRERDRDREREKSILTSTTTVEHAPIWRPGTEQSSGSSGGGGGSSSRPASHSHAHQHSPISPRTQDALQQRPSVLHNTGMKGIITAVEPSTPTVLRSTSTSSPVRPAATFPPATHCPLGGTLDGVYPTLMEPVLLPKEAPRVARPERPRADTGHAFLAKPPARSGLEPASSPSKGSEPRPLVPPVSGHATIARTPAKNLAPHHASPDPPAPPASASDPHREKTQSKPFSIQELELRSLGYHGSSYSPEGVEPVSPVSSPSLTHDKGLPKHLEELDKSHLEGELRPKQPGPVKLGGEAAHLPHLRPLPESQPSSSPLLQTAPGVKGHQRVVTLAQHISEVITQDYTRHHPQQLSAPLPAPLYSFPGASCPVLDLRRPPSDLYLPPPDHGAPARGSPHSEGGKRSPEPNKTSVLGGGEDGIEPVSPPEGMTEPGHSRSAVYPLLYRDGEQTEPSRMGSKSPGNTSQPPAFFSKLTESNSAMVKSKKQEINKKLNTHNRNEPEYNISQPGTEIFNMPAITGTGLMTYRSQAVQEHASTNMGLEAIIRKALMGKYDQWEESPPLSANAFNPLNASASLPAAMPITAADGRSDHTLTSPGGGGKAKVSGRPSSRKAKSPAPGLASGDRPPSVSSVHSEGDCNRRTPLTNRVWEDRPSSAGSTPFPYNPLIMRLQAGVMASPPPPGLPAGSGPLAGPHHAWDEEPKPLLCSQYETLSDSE

On to `CCCNNC(=O)c1ccc(NC(=O)[C@H](Cc2c[nH]c3ccccc23)NC(=O)c2ccc(OC)cc2)cc1`, for which the half-maximal inhibitory concentration (IC50) in experiment [1] was determined as 1.41 nM; at Histone deacetylase 8, 626 nM. Moreover, in experiment [2], the inhibition result was “inactive”.

The values are drawn from ChEMBL document CHEMBL4020839, “Class I HDAC Inhibitors Display Different Antitumor Mechanism in Leukemia and Prostatic Cancer Cells Depending on Their p53 Status” (J Med Chem, 2018).
